Key:
UMP-CMP kinase = target: T1, UMP-CMP kinase (Homo sapiens, UniProt P30085); assay: Drug metabolism in human HuH7 cells assessed as UMP-CMP kinase-mediated ((2R,3R,4R,5R)-5-(4-amino-2-oxopyrimidin-1(2H)-yl)-4-fluoro-3-hydroxy-4-methyltetrahydrofuran-2-yl)methyl dihydrogen phosphate metabolite formation at 50 uM after 48 hrs by LC/MS/MS analysis; type: ADME, cell-based
T1 sequence (P30085 whole entry): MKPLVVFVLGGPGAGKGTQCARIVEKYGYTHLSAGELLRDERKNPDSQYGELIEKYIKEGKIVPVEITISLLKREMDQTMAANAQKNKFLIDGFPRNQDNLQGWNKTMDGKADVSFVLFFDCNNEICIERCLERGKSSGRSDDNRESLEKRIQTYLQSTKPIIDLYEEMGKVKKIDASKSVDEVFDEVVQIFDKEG
Outline: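 Huh-7 cells plated at 0.35 million/mL in DMEM with 10% FBS (about 1 million per well at dosing) and grown 18 h. At each time point cells were washed with cold saline and lysed in methanol with internal standard. Semiquantified by LC/MS/MS MRM as Δ mean peak-area ratio relative to t0.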

[1] = Half life in Beagle dog at 150 mg/kg, administered via oral gavage measured up to 24 hrs post dose by LC/MS/MS analysis; type: ADME, organism-based, Canis lupus familiaris; settings: in vivo
Outline: (§1)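 Beagle dogs, 3 per sex, given a single oral gavage dose of 150 mg/kg in 20% w/v hydroxypropyl-β-cyclodextrin in water, 2.5 mL/kg. K2EDTA blood taken by venipuncture at 0.5, 0.75, 1, 2, 4, 6, 8, 12 and 24 h. Plasma extracted with ice-cold acetonitrile, then LC/MS/MS in positive MRM mode with zolpidem as internal standard. Noncompartmental analysis; mean ± SD.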

[2] = Inhibition of wild type NS5B in HCV genotype 1b replicon expressed in human HuH7 cells after 72 hrs by bright Glo-luciferase reporter gene assay; type: cell-based, Hepatitis C virus subtype 1b; settings: Hepatitis C virus, Huh-7, 72 h
Outline: (§2)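 Huh7 cells carrying HCV genotype 1b replicon, 8000 per well, in duplicate 3-fold dilution series with 0.5% DMSO final; 72 h at 37 °C, 5% CO2. Viability read by Cell Titer-Fluor fluorescence after 5 min; replicon inhibition read by Bright-Glo luciferase luminescence in the same wells. EC50 and CC50 come from curve fitting.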

Mus musculus [3] = assay: Subacute toxicity in ICR mouse assessed as effect on tubules at 100 to 1000 mg/kg, administered once a day via oral gavage for 14 days by hematoxylin/eosin-staining based microscopic analysis; type: organism-based; settings: in vivo, 336 h
Outline: (§3)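 Same 14-day daily oral gavage design as the subacute study (ICR mice, 5 per sex per group, 100/500/1000 mg/kg or vehicle). Liver and kidney taken after anesthesia on day 15, processed routinely, cut as 5 μm paraffin sections, stained with hematoxylin and eosin and examined microscopically.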

Canis familiaris = assay: Toxicity in Beagle dog at 150 mg/kg, administered via oral gavage measured up to 24 hrs post dose; type: organism-based, Canis lupus familiaris; settings: in vivo
Outline: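 Six Beagle dogs (three male, three female) given one oral gavage dose of 150 mg/kg in 20% w/v hydroxypropyl-β-cyclodextrin in water. Animals watched for clinical symptoms and adverse events while plasma was sampled over 24 h.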

[4] = AUClast in Beagle dog at 150 mg/kg, administered via oral gavage measured up to 24 hrs post dose by LC/MS/MS analysis; type: ADME, organism-based, Canis lupus familiaris; set-up: dose 150 mg/kg, time < 24 hr, route oral; settings: in vivo; outline: as §1
Mus musculus [5] = assay: Acute toxicity in ICR mouse assessed as body weight loss at 150 to 1800 mg/kg, administered via oral gavage measured once a day over 14 days; type: organism-based; settings: in vivo, 336 h
Outline: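 ICR mice, 22−25 g, 5 per sex per group. Single oral gavage at 150, 500, 1200 or 1800 mg/kg in vehicle of 30% PEG400/30% Tween 20/20% corn oil/20% water, with a vehicle control. Mortality, morbidity, clinical signs and body weight change recorded once daily for 14 days.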

Mus musculus [6] = assay: Subacute toxicity in ICR mouse assessed as effect on appearance of hepatocytes at 100 to 1000 mg/kg, administered once a day via oral gavage for 14 days by hematoxylin/eosin-staining based microscopic analysis; type: organism-based; settings: in vivo, 336 h; outline: as §3
Mus musculus [7] = assay: Subacute toxicity in ICR mouse assessed as effect on glomerulus at 100 to 1000 mg/kg, administered once a day via oral gavage for 14 days by hematoxylin/eosin-staining based microscopic analysis; type: organism-based; settings: in vivo, 336 h; outline: as §3
[8] = Tmax in Beagle dog at 150 mg/kg, administered via oral gavage measured up to 24 hrs post dose by LC/MS/MS analysis; type: ADME, organism-based, Canis lupus familiaris; settings: in vivo; outline: as §1
Huh-7 = assay: Cytotoxicity against human HuH7 cells assessed as reduction in cell viability up to 100 uM after 72 hrs by Cell Titer-Fluor Cell assay; type: cell-based; settings: huh-7, 72 h; outline: as §2
Mus musculus [9] = assay: Subacute toxicity in ICR mouse assessed as effect on renal architecture at 100 to 1000 mg/kg, administered once a day via oral gavage for 14 days by hematoxylin/eosin-staining based microscopic analysis; type: organism-based; settings: in vivo, 336 h; outline: as §3
[10] = Half life in human plasma […] by LC/MS/MS analysis; type: ADME, cell-free
Outline: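 Pooled human plasma adjusted to pH 7.4 and prewarmed, then spiked to 2 μM final from a 200 μM DMSO working solution, in duplicate. Sampled at 0, 10, 30, 60 and 120 min and quenched with acetonitrile containing tolbutamide and buspirone. LC/MS/MS (MRM) peak area ratios; ke from linear regression of the initial linear phase, t1/2 = ln2/ke.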

Mus musculus [11] = assay: Subacute toxicity in ICR mouse assessed as effect on hepatic perilobular vein at 100 to 1000 mg/kg, administered once a day via oral gavage for 14 days by hematoxylin/eosin-staining based microscopic analysis; type: organism-based; settings: in vivo, 336 h; outline: as §3
[12] = test system: Hepatitis C virus subtype 1b; assay: Ratio of EC50 for HCV genotype 1b replicon NS5B S282T mutant to EC50 for wild type HCV genotype 1b replicon NS5B
Outline: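 Huh7 cells carrying wild-type or S282T mutant HCV genotype 1b replicon, 8000 cells per well, exposed to 3-fold compound dilution series (0.5% DMSO final, duplicates) for 72 h at 37 °C, 5% CO2. Replicon activity read by Bright-Glo luciferase luminescence. EC50 averaged from duplicate determinations; ratio taken as S282T EC50 over wild-type EC50.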

Mus musculus [13] = assay: Subacute toxicity in ICR mouse assessed as weight change in kidney at 100 to 1000 mg/kg, administered once a day via oral gavage for 14 days; type: organism-based; settings: in vivo, 336 h
Outline: (§4)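 ICR mice, 22−25 g, 5 per sex per group, gavaged daily for 14 days at 100, 500 or 1000 mg/kg in 30% PEG400/30% Tween 20/20% corn oil/20% water, with a vehicle control group. Observed daily for body weight change, skin and fur, inflammation and necrosis. Animals anesthetized on day 15; organ weights (liver, kidney) taken. Serum SGOT/SGPT compared with controls.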

Mus musculus [14] = assay: Subacute toxicity in ICR mouse assessed as clinical signs of toxicity at 100 to 1000 mg/kg, administered once a day via oral gavage for 14 days; type: organism-based; settings: in vivo, 336 h; outline: as §4
Mus musculus [15] = assay: Subacute toxicity in ICR mouse assessed as alteration in basic levels of SGOT at 100 to 1000 mg/kg, administered once a day via oral gavage for 14 days; type: organism-based; settings: in vivo, 336 h; outline: as §4
[16] = AUC (0 to infinity) in Beagle dog at 150 mg/kg, administered via oral gavage measured up to 24 hrs post dose by LC/MS/MS analysis; type: ADME, organism-based, Canis lupus familiaris; set-up: dose 150 mg/kg, route oral, time infinity; settings: in vivo; outline: as §1

**Q.** What does the source list for CCCC(=O)Nc1ccn([C@@H]2O[C@H](CO[P@@](=O)(N[C@@H](C)C(=O)OC(C)C)Oc3ccccc3)[C@@H](O)[C@@]2(C)F)c(=O)n1?
**A.** Drug metabolism (UMP-CMP kinase): Metabolite_Detected; half-life [1]: 14.2 h; EC50 [2]: 0.24 µM; Activity (Mus musculus [3]): Non-Toxic; Activity (Canis familiaris): Non-Toxic; AUC(0-t) at 24 h [4]: 248 ng·h/mL; Activity (Mus musculus [5]): Non-Toxic; Activity (Mus musculus [6]): Non-Toxic; Activity (Mus musculus [7]): Non-Toxic; Tmax [8]: 0.9 h; Activity (Huh-7): Non-Toxic; Activity (Mus musculus [9]): Non-Toxic; half-life [10]: > 3.85 h; Activity (Mus musculus [11]): Non-Toxic; Ratio EC50 [12]: 3.2; Activity (Mus musculus [13]): Non-Toxic; Activity (Mus musculus [14]): Non-Toxic; Activity (Mus musculus [15]): Non-Toxic; AUC(0-inf) [16]: 411 ng·h/mL

Source: ChEMBL document CHEMBL4011639, “Discovery of Novel Nucleotide Prodrugs with Improved Potency Against HCV Variants Carrying NS5B S282T Mutation” (J Med Chem, 2017)
